Source: ChEMBL document CHEMBL3351780, “Novel hybrids of metronidazole and quinolones: synthesis, bioactive evaluation, cytotoxicity, preliminary antimicrobial mechanism and effect of metal ions on their transportation by human serum albumin” (Eur J Med Chem, 2014)
Values after ≈ are worked out from the molar mass of the structure shown.

Key:
[1] = Cytotoxicity against human LO2 cells assessed as inhibition of cell viability at 16 ug/ml after 24 hrs by MTT assay; format: cell-based, L02; conditions: read-out: INH
In short: (§1)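 LO2 hepatocytes were plated and left to attach for 24 h. DMSO stocks were diluted in medium and added, and cells were cultured for 24 h at 37 °C in humidified 5% CO2. MTT absorbance read at 490 nm. Three parallels. Inhibition computed as percent reduction of viable cells against drug-free control.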

Saccharomyces cerevisiae = experiment: Antifungal activity against Saccharomyces cerevisiae after 24 hrs by microbroth dilution method; format: functional
In short: (§2)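 Spore suspension prepared in sterile distilled water from one-day-old cultures on Sabouraud agar, final 1-5 x 10^3 spores/mL. Compounds were serially diluted in RPMI 1640 to give eleven dilutions. Incubation at 35 °C for 24 h. Growth read visually and spectrophotometrically, in triplicate. MIC is the lowest concentration with complete inhibition.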

Albumin [2] = target: T1, Albumin (Homo sapiens, UniProt P02768); experiment: Drug transport index, ratio of Kb to K0 for human serum albumin by fluorescence spectrophotometry in presence of Ni2+; format: ADME
In short: (§3)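 HSA in Tris-HCl (0.05 M Tris, 0.15 M NaCl, pH 7.4) with compound, in the presence of CaCl2, KCl, MgCl2 or NiCl2. Fluorescence was excited at 295 nm and emission recorded from 300 to 450 nm at 298 K, with 2.5 nm slits. Binding constants with the metal ion (Kb) and without it (K0) were expressed as Kb/K0.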

Staphylococcus aureus [3] = experiment: Antibacterial activity against Staphylococcus aureus ATCC 25923 by two-fold serial dilution method; format: functional
In short: (§4)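 Standard two-fold serial dilution in 96-well microtest plates following NCCLS. Top dilutions printed as 32, 16, 8, 4, 2, 1, 0.5 ug/mL. Wells inoculated and held at 37 °C for 24 h. Growth judged visually and by spectrophotometer, in triplicate. MIC is the lowest concentration giving complete growth inhibition.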

[4] = Cytotoxicity against human LO2 cells assessed as inhibition of cell viability at 8 ug/ml after 24 hrs by MTT assay; format: cell-based, L02; conditions: read-out: INH; in short: as §1
Calf thymus DNA = experiment: Binding affinity to calf thymus DNA by UV-vis spectroscopy; format: nucleic-acid assay; conditions: Bos taurus
In short: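 Calf thymus DNA held at a fixed concentration and titrated with increasing amounts of the compound. UV-vis absorption spectra were recorded at room temperature in 1.0 cm quartz cells, following the DNA band at 260 nm.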

Albumin [5] = target: T1, Albumin; experiment: Binding affinity to human serum albumin by fluorescence spectrophotometry in presence of K+; format: ADME; conditions: isolated protein
In short: (§5)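 HSA-compound fluorescence measured in Tris-HCl (0.05 M Tris, 0.15 M NaCl, pH 7.4) with added metal chloride (CaCl2, KCl, MgCl2 or NiCl2). Excitation 295 nm, emission 300-450 nm, 298 K, 2.5 nm slits. The metal-ion effect is expressed as the ratio Kb/K0.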

[6] = Aqueous solubility of the compound by UV-spectrophotometry; format: physicochemical
Shigella dysenteriae = experiment: Antibacterial activity against Shigella dysenteriae by two-fold serial dilution method; format: functional
In short: (§6)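 MIC read as the lowest concentration giving complete growth inhibition. Two-fold serial dilutions were made in 96-well plates following NCCLS, giving a series down to 0.5 µg/mL (…32, 16, 8, 4, 2, 1, 0.5). Plates were inoculated and incubated at 37 °C for 24 h. A DMSO-with-inoculum control without drug was included. Growth was monitored visually and spectrophotometrically, in triplicate.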

Albumin [7] = target: T1, Albumin; experiment: Binding affinity to human serum albumin by fluorescence spectrophotometry in presence of Mg2+; format: ADME; conditions: isolated protein; in short: as §5
Albumin [8] = target: T1, Albumin; experiment: Binding affinity to human serum albumin by fluorescence spectrophotometry; format: ADME; conditions: isolated protein
In short: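 HSA dissolved in Tris-HCl buffer (0.05 M Tris, 0.15 M NaCl, pH 7.4). Fluorescence emission scanned 300-450 nm at 298 K with excitation at 295 nm, 2.5 nm slits and 1.0 cm quartz cells.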

Cyberlindnera jadinii = experiment: Antifungal activity against Candida utilis after 24 hrs by microbroth dilution method; format: functional; conditions: Williopsis jadinii; in short: as §2
[9] = Dissociation constant, pKa of the compound by UV-spectroscopy; format: physicochemical
In short: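 DMSO stock at 4.0 × 10^-3 mol/L added to 2 mL of buffer, then shaken 10 min at room temperature. Buffers were acetate (pH 4.0–5.0), MES (5.5–6.5), HEPES (7.0–8.0) and CHES (8.5–9.4), each from 500 mM stocks. Scans ran 210–400 nm and were normalized. Absolute differences from the acid spectrum were summed at 244 and 308 nm, plotted against pH and fitted to obtain pKa.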

Bacillus spizizenii = experiment: Antibacterial activity against Bacillus subtilis ATCC 6633 by two-fold serial dilution method; format: functional; in short: as §4
Albumin [10] = target: T1, Albumin; experiment: Binding affinity to human serum albumin by fluorescence spectrophotometry in presence of Ca2+; format: ADME; conditions: isolated protein; in short: as §5
Staphylococcus aureus [11] = experiment: Antibacterial activity against methicillin-resistant Staphylococcus aureus N315 by two-fold serial dilution method; format: functional; in short: as §6
Albumin [12] = target: T1, Albumin; experiment: Binding affinity to human serum albumin by fluorescence spectrophotometry in presence of Ni2+; format: ADME; conditions: isolated protein; in short: as §5
[13] = Cytotoxicity against human LO2 cells assessed as inhibition of cell viability at 128 ug/ml after 24 hrs by MTT assay; format: cell-based, L02; conditions: read-out: INH
In short: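 Human hepatocyte LO2 cells were plated, attached for 24 h, then exposed to the compound diluted in medium from DMSO stock, at 37 °C in 5% CO2. Viability was read by MTT at 490 nm. Inhibition was calculated as the percent reduction of viable cells versus a drug-free control, mean of three parallels.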

Streptococcus pneumoniae = experiment: Antibacterial activity against Streptococcus pneumoniae by two-fold serial dilution method; format: functional; in short: as §4
Candida albicans = experiment: Antifungal activity against Candida albicans ATCC 76615 after 24 hrs by microbroth dilution method; format: functional; conditions: ATCC 76615, 24 h; in short: as §2
Micrococcus luteus = experiment: Antibacterial activity against Micrococcus luteus by two-fold serial dilution method; format: functional; in short: as §4
[14] = Cytotoxicity against human A549 cells assessed as cell viability at 256 ug/ml after 24 hrs by CCK-8 assay; format: cell-based; conditions: read-out: Activity
In short: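 A549 cells were plated and allowed to attach for 24 h, then medium with the compound was added. The compound came from DMSO stocks diluted in medium to 8, 16, 32, 64, 128 and 256 µg/mL. Cells were kept at 37 °C in 5% CO2. Viability was read by CCK-8 absorbance at 450 nm against a drug-free control, three replicates.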

Albumin [15] = target: T1, Albumin; experiment: Drug transport index, ratio of Kb to K0 for human serum albumin by fluorescence spectrophotometry in presence of Mg2+; format: ADME; in short: as §3
[16] = Octanol-water partition co-efficient, log P of the compound by shake flask method; format: physicochemical
Pseudomonas aeruginosa = experiment: Antibacterial activity against Pseudomonas aeruginosa by two-fold serial dilution method; format: functional; in short: as §4
Escherichia coli = experiment: Antibacterial activity against Escherichia coli DH52 by two-fold serial dilution method; format: functional; in short: as §4
Pichia norvegensis = experiment: Antifungal activity against Candida mycoderma after 24 hrs by microbroth dilution method; format: functional
Albumin [17] = target: T1, Albumin; experiment: Drug transport index, ratio of Kb to K0 for human serum albumin by fluorescence spectrophotometry in presence of Ca2+; format: ADME; in short: as §3
[18] = Antibacterial activity against Eberthella typhosa by two-fold serial dilution method; format: functional; in short: as §6
Albumin [19] = target: T1, Albumin; experiment: Drug transport index, ratio of Kb to K0 for human serum albumin by fluorescence spectrophotometry in presence of […]; format: ADME; in short: as §3
[20] = Cytotoxicity against human LO2 cells assessed as inhibition of cell viability at 32 ug/ml after 24 hrs by MTT assay; format: cell-based, L02; conditions: read-out: INH; in short: as §1
[21] = Cytotoxicity against human LO2 cells assessed as inhibition of cell viability at 64 ug/ml after 24 hrs by MTT assay; format: cell-based, L02; conditions: read-out: INH; in short: as §1
Aspergillus flavus = experiment: Antifungal activity against Aspergillus flavus ATCC 96918 after 24 hrs by microbroth dilution method

T1 sequence (P02768 whole entry): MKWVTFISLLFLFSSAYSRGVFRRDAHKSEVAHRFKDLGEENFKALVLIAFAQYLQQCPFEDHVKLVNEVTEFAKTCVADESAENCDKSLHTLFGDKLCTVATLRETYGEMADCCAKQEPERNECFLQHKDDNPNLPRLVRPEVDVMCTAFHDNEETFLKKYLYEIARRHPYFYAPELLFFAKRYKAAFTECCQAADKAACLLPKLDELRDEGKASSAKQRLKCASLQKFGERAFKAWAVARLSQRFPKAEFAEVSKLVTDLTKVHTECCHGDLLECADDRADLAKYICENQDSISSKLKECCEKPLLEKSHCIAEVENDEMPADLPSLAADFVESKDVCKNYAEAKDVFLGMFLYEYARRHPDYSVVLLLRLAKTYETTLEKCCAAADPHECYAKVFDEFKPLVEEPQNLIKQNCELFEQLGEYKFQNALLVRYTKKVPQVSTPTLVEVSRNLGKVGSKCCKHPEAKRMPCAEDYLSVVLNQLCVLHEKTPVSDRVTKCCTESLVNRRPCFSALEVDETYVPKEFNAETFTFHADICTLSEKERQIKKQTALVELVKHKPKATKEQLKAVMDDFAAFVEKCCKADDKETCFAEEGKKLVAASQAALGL

| SMILES | MIC (Saccharomyces cerevisiae) | MIC (Staphylococcus aureus [3]) | solubility [6] | MIC (Shigella dysenteriae) | MIC (Cyberlindnera jadinii) | pKa [9] | MIC (Bacillus spizizenii) | MIC (Staphylococcus aureus [11]) | MIC (Streptococcus pneumoniae) | MIC (Candida albicans) | MIC (Micrococcus luteus) | logP [16] | MIC (Pseudomonas aeruginosa) | MIC (Escherichia coli) | MIC (Pichia norvegensis) | MIC [18] | MIC (Aspergillus flavus) | also measured |
| --- | --- | --- | --- | --- | --- | --- | --- | --- | --- | --- | --- | --- | --- | --- | --- | --- | --- | --- |
| Cc1ncc([N+](=O)[O-])n1CC(O)Cn1cc(C(=O)O)c(=O)c2ccc(C(F)(F)F)cc21 (centres undefined) | 64 µg/mL (≈ 145 µM) | 4 µg/mL (≈ 9.08 µM) | 790 µg/mL (≈ 1790 µM) | 0.5 µg/mL (≈ 1.14 µM) | 512 µg/mL (≈ 1160 µM) | 5.6 | 4 µg/mL (≈ 9.08 µM) | 1 µg/mL (≈ 2.27 µM) | 4 µg/mL (≈ 9.08 µM) | 64 µg/mL (≈ 145 µM) | 1 µg/mL (≈ 2.27 µM) | -0.25 | 4 µg/mL (≈ 9.08 µM) | 0.5 µg/mL (≈ 1.14 µM) | 64 µg/mL (≈ 145 µM) | 8 µg/mL (≈ 18.2 µM) | – | cytotoxicity at 24 h, 16 ug/ml [1]: 6.7%; Ratio (Albumin [2]): 1.02; cytotoxicity at 24 h, 8 ug/ml [4]: 3.6%; Activity (Calf thymus DNA): Dose-dependent effect; Kb (Albumin [5]): 3.42 ×10⁴ L/mol; Kb (Albumin [7]): 5.63 ×10⁴ L/mol; Kb (Albumin [8]): 5.15 ×10⁴ L/mol; Kb (Albumin [10]): 3.61 ×10⁴ L/mol; Kb (Albumin [12]): 5.07 ×10⁴ L/mol; cytotoxicity at 24 h, 128 ug/ml [13]: 17.5%; viability at 24 h, 256 ug/ml [14]: > 83%; Ratio (Albumin [15]): 0.91; Ratio (Albumin [17]): 1.43; Ratio (Albumin [19]): 1.51; cytotoxicity at 24 h, 32 ug/ml [20]: 10.3%; cytotoxicity at 24 h, 64 ug/ml [21]: 15.2% |
| CCOC(=O)c1cn(CC2CO2)c2c(F)cccc2c1=O (racemic) | – | – | – | – | 512 µg/mL (≈ 1760 µM) | – | 32 µg/mL (≈ 110 µM) | – | – | – | – | – | – | – | 64 µg/mL (≈ 220 µM) | 2 µg/mL (≈ 6.87 µM) | 512 µg/mL (≈ 1760 µM) | – |
| CCOC(=O)c1cn(CC2CO2)c2c(Cl)cc(Cl)cc2c1=O (racemic) | – | – | – | – | 512 µg/mL (≈ 1500 µM) | – | 2 µg/mL (≈ 5.84 µM) | – | – | – | – | – | – | – | 1 µg/mL (≈ 2.92 µM) | 2 µg/mL (≈ 5.84 µM) | 512 µg/mL (≈ 1500 µM) | – |
| Cc1ncc([N+](=O)[O-])n1CC(O)Cn1cc(C(=O)O)c(=O)c2cccc(F)c21 (centres undefined) | 64 µg/mL (≈ 164 µM) | 8 µg/mL (≈ 20.5 µM) | 390 µg/mL (≈ 999 µM) | 8 µg/mL (≈ 20.5 µM) | 256 µg/mL (≈ 656 µM) | 5.12 | 16 µg/mL (≈ 41 µM) | 4 µg/mL (≈ 10.2 µM) | 32 µg/mL (≈ 82 µM) | 256 µg/mL (≈ 656 µM) | 4 µg/mL (≈ 10.2 µM) | -0.13 | 2 µg/mL (≈ 5.12 µM) | 4 µg/mL (≈ 10.2 µM) | 512 µg/mL (≈ 1310 µM) | 4 µg/mL (≈ 10.2 µM) | – | – |
| Cc1ncc([N+](=O)[O-])n1CC(O)Cn1cc(C(=O)O)c(=O)c2cc(Cl)cc(Cl)c21 (centres undefined) | 64 µg/mL (≈ 145 µM) | 16 µg/mL (≈ 36.3 µM) | 350 µg/mL (≈ 793 µM) | 16 µg/mL (≈ 36.3 µM) | 256 µg/mL (≈ 580 µM) | 5.26 | 8 µg/mL (≈ 18.1 µM) | 32 µg/mL (≈ 72.5 µM) | 16 µg/mL (≈ 36.3 µM) | 128 µg/mL (≈ 290 µM) | 16 µg/mL (≈ 36.3 µM) | 0.22 | 8 µg/mL (≈ 18.1 µM) | 32 µg/mL (≈ 72.5 µM) | 256 µg/mL (≈ 580 µM) | 32 µg/mL (≈ 72.5 µM) | – | – |
